The source made the active and inactive calls. The rule behind the calls is not given here.
What was measured:
Type in all cases: cell-based
[1] = target: T1, Signal transducer and activator of transcription 1-alpha/beta (Homo sapiens) (UniProt P42224); assay: Inhibition of IFN-gamma-induced Stat1 phosphorylation at Tyr701 in human MDA-MB-468 cells at 5 uM treated 1.5 hrs before IFN-gamma challenge measured after 30 mins by Western blotting
T1 sequence (whole entry): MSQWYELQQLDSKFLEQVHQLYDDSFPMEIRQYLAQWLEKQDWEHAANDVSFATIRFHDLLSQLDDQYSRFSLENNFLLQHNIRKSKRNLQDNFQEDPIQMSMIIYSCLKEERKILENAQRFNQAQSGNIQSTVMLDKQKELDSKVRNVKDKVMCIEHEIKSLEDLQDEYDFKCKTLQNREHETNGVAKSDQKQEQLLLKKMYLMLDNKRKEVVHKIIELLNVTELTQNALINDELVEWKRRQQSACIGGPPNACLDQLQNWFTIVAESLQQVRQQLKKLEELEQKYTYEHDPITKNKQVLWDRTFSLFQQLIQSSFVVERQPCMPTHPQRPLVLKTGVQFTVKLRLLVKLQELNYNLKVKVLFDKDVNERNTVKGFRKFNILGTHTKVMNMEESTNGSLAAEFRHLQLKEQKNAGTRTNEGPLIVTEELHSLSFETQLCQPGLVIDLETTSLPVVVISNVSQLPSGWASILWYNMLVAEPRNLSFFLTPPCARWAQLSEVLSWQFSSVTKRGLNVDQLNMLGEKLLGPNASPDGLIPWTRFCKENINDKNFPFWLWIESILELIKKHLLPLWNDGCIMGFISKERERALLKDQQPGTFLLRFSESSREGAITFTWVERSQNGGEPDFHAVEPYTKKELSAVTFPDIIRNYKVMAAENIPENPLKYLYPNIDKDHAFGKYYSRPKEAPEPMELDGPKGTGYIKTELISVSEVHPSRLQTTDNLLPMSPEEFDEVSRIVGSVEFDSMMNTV
Outline: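 MDA-MB-468 cells exposed to rising prodrug concentrations for 1.5 h, then interferon γ 25 ng/mL for 30 min; Western blot for pTyr701 and total Stat1.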

[2] = target: Baculoviral IAP repeat-containing protein 5 (Homo sapiens) (UniProt O15392); assay: Inhibition of survivin in human MDA-MB-468 cells at 5 uM after up to 48 hrs by Western blotting
Chain of Baculoviral IAP repeat-containing protein 5 (Homo sapiens) (O15392 whole entry, the tested form may be a part): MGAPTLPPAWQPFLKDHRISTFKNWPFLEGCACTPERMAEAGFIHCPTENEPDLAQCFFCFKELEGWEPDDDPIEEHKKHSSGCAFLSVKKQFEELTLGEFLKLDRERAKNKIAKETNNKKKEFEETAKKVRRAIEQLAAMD

[3] = system: MDA-MB-468; assay: Selectivity ratio of inhibition of IFNgamma-induced Stat1 phosphorylation at Tyr701 to inhibition of EGF-induced SH2 domain of Stat3 phosphorylation at Tyr705 in human MDA-MB-468 cells

C/C(=C\C(=O)N[C@H]1CCc2cccc3c2N(C1=O)[C@H](C(=O)N[C@H](C)CCC(N)=O)C3)c1ccc(C(F)(F)P(=O)(OCOC(=O)C(C)(C)C)OCOC(=O)C(C)(C)C)cc1 was tested, and the inhibition [1] was “Active”, the inhibition [2] was “Active” and the Ratio [3] was 10.
